Laboratory results: the RNAGym collection of RNA variant scans (doi:10.1038/s41586-018-0170-7)

B1: tRNA (parent)
chain: GUUCCGUUGGCGUAAUGGUAACGCGUCUCCCUCCUAAGGAGAAGACUGCGGGUUCGAGUCCCGUACGGAACG

Variants of: B1
Assay: yeast fitness, log relative to wild type (ln ratio); higher = fitter; tRNA-Arg(CCU), competitive growth, 37 C, 1 M NaCl
Method in brief: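 Fitness is the natural log of a genotype's generation count divided by that of the wild type. A combinatorial library of tRNA-Arg(CCU) variants sat on a HIS3 centromeric plasmid in BY4742 lacking the chromosomal gene, from two independent transformations. Pools grew 4 generations in SC-HIS at 30 °C, then ~6.5 generations (~26.5 h) in SC-HIS 1M NaCl at 37 °C, with three outputs per input. Generations came from OD-scaled log2 output/input frequency, inverse-variance weighted across replicates, with variants counted by 125 bp paired-end Illumina sequencing.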

Going from G1A U2G G6A C27U C46U A69G A70G to G1A U2G C27U, the “yeast fitness (ln)” value rises from -0.226 to -0.0429.

Compared with U2C G6A C27U C66U A70G, U2G G6A C27U A43C C46U C66A A69G A70G C71U is lower in “yeast fitness (ln)” value: -0.0339 for the first, -0.252 for the second.

First: G1A U2G A43C C46U C66A A70G
Second: G1A U2G G6A C66U A69G A70G C71U
The “yeast fitness (ln)” value of the first is higher: -0.26 for the first, -0.366 for the second.

Compared with U2G G6A C27U A69G A70G C71U, U2G G6A C27U A69G is higher in “yeast fitness (ln)” value: -0.245 for the first, -0.24 for the second.

Going from G1A U2G G6A C27U to U2C G6U C27U A43C C66A A70U, the “yeast fitness (ln)” value falls from -0.0861 to -0.167.

Compared with U2C G6U C46U C66U A70U C71U, U2G G6U C27U A43C C66A A69G C71U is lower in “yeast fitness (ln)” value: -0.202 for the first, -0.445 for the second.

Compared with G1A U2G G6U C27U A43C C66U A69G C71U, G1A U2G A43C C46U A69G is higher in “yeast fitness (ln)” value: -0.764 for the first, -0.0712 for the second.

First: G1A G6U C27U A43C A70U C71U
Second: G6A C27U A43C A69G A70G C71U
The “yeast fitness (ln)” value of the first is higher: -0.341 for the first, -0.371 for the second.

Compared with G6U A43C A69G C71U, G1A G6U C66U A70G is higher in “yeast fitness (ln)” value: -0.389 for the first, -0.199 for the second.

Compared with A43C C66U, G6U A43C C46U C66U A69G is lower in “yeast fitness (ln)” value: -0.178 for the first, -0.261 for the second.

First: G1A G6U A43C A70G C71U
Second: G1A U2G C27U A43C C46U A70U C71U
The “yeast fitness (ln)” value of the first is lower: -0.383 for the first, -0.0479 for the second.

Going from U2G C27U A43C C66A A69G A70G to G1A U2G G6U C66A C71U, the “yeast fitness (ln)” value rises from -0.42 to -0.193.

Compared with C27U C66A A69G A70U, G6A A43C C46U A70U is higher in “yeast fitness (ln)” value: -0.15 for the first, -0.117 for the second.

Compared with U2C G6A C27U C46U C66U A70U, G1A C27U C66U A70U is lower in “yeast fitness (ln)” value: -0.112 for the first, -0.152 for the second.

First: U2G G6A C27U C46U C66A
Second: G1A U2G G6A C27U C66U A69G A70U C71U
The “yeast fitness (ln)” value of the first is higher: -0.0567 for the first, -0.479 for the second.

First: U2G G6U C46U C66U A70G
Second: G1A U2G A43C C46U A69G A70U C71U
The “yeast fitness (ln)” value of the first is higher: -0.137 for the first, -0.29 for the second.

Going from G1A U2C G6U C27U C46U A69G A70G C71U to G1A U2C C27U C66U C71U, the “yeast fitness (ln)” value falls from -0.272 to -0.33.

Going from U2G C27U A43C C46U C66U A69G A70U C71U to G6U C27U A43C C66A A70U, the “yeast fitness (ln)” value rises from -0.395 to -0.185.

Compared with G1A G6U A43C C46U A69G A70G C71U, G1A G6U C27U C46U C71U is higher in “yeast fitness (ln)” value: -0.321 for the first, -0.239 for the second.

Compared with G1A U2G A43C C46U A69G A70G C71U, G1A U2C G6A C27U A43C C46U A70G is higher in “yeast fitness (ln)” value: -0.226 for the first, 0.0488 for the second.

Going from G1A U2C G6U C46U C66U A70G C71U to G1A G6A C27U A43C C46U A69G A70U C71U, the “yeast fitness (ln)” value falls from -0.0224 to -0.399.

Going from U2C G6U C27U A43C C66A C71U to G1A U2C C27U C66U A70G C71U, the “yeast fitness (ln)” value rises from -0.176 to -0.127.

First: G1A C27U C66U A70G C71U
Second: C27U C66U A70G
The “yeast fitness (ln)” value of the first is lower: -0.225 for the first, -0.116 for the second.

Compared with G1A U2C G6U A43C C46U C66A A69G A70U, U2C G6A C27U C46U C66A A70G C71U is lower in “yeast fitness (ln)” value: -0.0654 for the first, -0.228 for the second.

First: U2C C27U C66A C71U
Second: U2C A43C C71U
The “yeast fitness (ln)” value of the first is higher: -0.146 for the first, -0.168 for the second.

Going from G1A U2C G6U C46U C66U A70U C71U to U2C C27U A43C C46U A70G C71U, the “yeast fitness (ln)” value rises from -0.203 to -0.00986.

Compared with U2C G6A C27U C46U A69G C71U, U2G G6A A43C C46U A70G is higher in “yeast fitness (ln)” value: -0.172 for the first, -0.148 for the second.

Going from G1A U2C G6U A43C C46U C66A A69G A70G C71U to G1A U2C G6U A43C C46U, the “yeast fitness (ln)” value rises from -0.0061 to 0.0223.

Going from G1A G6U C27U A43C C66U A69G A70U to G6A C27U C46U C66A A70U, the “yeast fitness (ln)” value rises from -0.469 to -0.102.

Compared with U2C G6U C46U C66U C71U, G1A U2G A43C C46U A70G is lower in “yeast fitness (ln)” value: -0.112 for the first, -0.114 for the second.

Compared with G6A C27U A43C C66A A70U, G1A C66U A69G A70G is higher in “yeast fitness (ln)” value: -0.204 for the first, -0.176 for the second.

First: G6U C27U A43C C46U A69G A70U
Second: G1A G6U C46U C66A A69G A70U C71U
The “yeast fitness (ln)” value of the first is higher: -0.245 for the first, -0.341 for the second.

Compared with U2G G6U A43C C46U C66U A69G A70U, G1A G6A A43C C46U C71U is higher in “yeast fitness (ln)” value: -0.286 for the first, -0.145 for the second.

Compared with G6U A69G A70U C71U, G1A G6U A43C C46U A69G A70U is higher in “yeast fitness (ln)” value: -0.394 for the first, -0.272 for the second.

Going from G1A G6U C27U A43C C66U A69G A70G to U2C G6U C46U C66U A70U, the “yeast fitness (ln)” value rises from -0.51 to -0.0353.

Compared with C46U C71U, G1A U2G C46U C66A A69G A70U C71U is lower in “yeast fitness (ln)” value: -0.00784 for the first, -0.385 for the second.

First: U2G C46U A69G C71U
Second: G1A U2C G6A A43C C46U
The “yeast fitness (ln)” value of the first is lower: -0.0879 for the first, 0.0217 for the second.

First: C27U A43C C66U A70U
Second: G6A C27U C46U C66U A69G C71U
The “yeast fitness (ln)” value of the first is higher: -0.147 for the first, -0.446 for the second.

Going from G1A U2C G6A A43C C66U A70G to C66U A69G A70G C71U, the “yeast fitness (ln)” value rises from -0.12 to -0.106.

First: G1A U2G G6A C27U C66U A70U C71U
Second: G1A G6A C46U C66U A69G
The “yeast fitness (ln)” value of the first is higher: -0.164 for the first, -0.423 for the second.

Going from G1A G6A C27U C46U A70G to G1A U2G G6A C27U A43C C66A A70U, the “yeast fitness (ln)” value falls from -0.208 to -0.249.

With G1A U2C G6U A43C C66U A69G A70G C71U the “yeast fitness (ln)” value was -0.344.
